What was measured:
Mus musculus [1] = assay: Toxicity in fasting C57BL/J6 mouse assessed as glucose level at 50 mg/kg, po measured after 60 mins; type: organism-based; set-up: dose 50 mg/kg, route oral; details: in vivo, 1 h
Method in brief: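 Eight-week-old male C57BL/6 mice were fasted 6 h with free access to water, then dosed orally with compound or 0.5% methylcellulose vehicle, with no glucose challenge. Blood glucose was followed up to 360 min, n = 6 per group.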

Salmonella typhimurium [2] = assay: Cytotoxicity in Salmonella typhimurium TA98 at 1.5 to 5000 ug/plate in presence of S9 fraction; type: organism-based; details: salmonella enterica subsp. enterica serovar typhimurium
Method in brief: (§1)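 Ames reverse mutation test by direct plate incorporation in S. typhimurium TA98 and TA100, with or without Aroclor 1254-induced rat liver S9 mix. Compound in DMSO at 1.5–5000 µg/plate, plated in top agar, incubated 37 °C for about 50 h, then revertant colonies counted. Plates were checked for precipitation and cytotoxicity. A positive was a reproducible, dose-related increase in revertants of more than 2-fold.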

Salmonella typhimurium [3] = assay: Cytotoxicity in Salmonella typhimurium TA100 at 1.5 to 5000 ug/plate in presence of S9 fraction; type: organism-based; details: salmonella enterica subsp. enterica serovar typhimurium; method in brief: as §1
[4] = Metabolic stability in human liver microsomes assessed as compound remaining after 1 hr relative to control; type: ADME; details: read-out: Stability
Method in brief: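 Liver microsomes from mouse, dog or human were incubated with compound for 1 h, and the percentage of compound remaining was determined.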

[5] = Elimination half life in Sprague-Dawley rat at 3 mg/kg, iv and 10 mg/kg, po; type: ADME, organism-based; details: in vivo, read-out: beta t1/2 (converted)
Method in brief: (§2)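 Male ICR mice and 7-week-old SD rats received a 3 mg/kg intravenous bolus or a 10 mg/kg oral gavage dose. Plasma was deproteinized with acetonitrile (2 volumes) and compound measured by HPLC. Parameters came from noncompartmental analysis.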

[6] = Cmax in ICR mouse at 3 mg/kg, iv and 10 mg/kg, po; type: ADME, organism-based; details: in vivo; method in brief: as §2
[7] = Tmax in Sprague-Dawley rat at 3 mg/kg, iv and 10 mg/kg, po; type: ADME, organism-based; details: in vivo
Method in brief: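 Male ICR mice and 7-week-old SD rats received a 3 mg/kg iv bolus or a 10 mg/kg oral gavage dose. Plasma was precipitated with 2 volumes of acetonitrile and analysed by HPLC. Parameters came from noncompartmental analysis.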

[8] = Cmax in male Sprague-Dawley rat at 250 mg/kg, po measured on day 1; type: ADME, organism-based; set-up: dose 250 mg/kg, route oral; details: in vivo
Method in brief: (§3)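 Sprague–Dawley rats, 5 weeks old at arrival, both sexes. Given the compound by oral gavage once daily for 14 days at 0, 250, 500 or 1000 mg/kg/day, with 0.5% methylcellulose as vehicle. Toxicokinetic parameters were determined on Day 1 and Day 14.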

[9] = Cmax in male Sprague-Dawley rat at 1000 mg/kg, po measured on day 1; type: ADME, organism-based; set-up: dose 1000 mg/kg, route oral; details: in vivo; method in brief: as §3
[10] = Cmax in female Sprague-Dawley rat at 1000 mg/kg, po measured on day 1; type: ADME, organism-based; set-up: dose 1000 mg/kg, route oral; details: in vivo; method in brief: as §3
[11] = Cmax in female Sprague-Dawley rat at 1000 mg/kg, po measured on day 14; type: ADME, organism-based; set-up: dose 1000 mg/kg, route oral; details: in vivo; method in brief: as §3
[12] = Tmax in male Sprague-Dawley rat at 500 mg/kg, po measured on day 1; type: ADME, organism-based; set-up: dose 500 mg/kg, route oral; details: in vivo
Method in brief: (§4)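 Sprague–Dawley rats of both sexes, 5 weeks old at arrival, received daily oral gavage at 0, 250, 500 or 1000 mg/kg/day for 14 days. Vehicle was 0.5% methylcellulose at 10 mL/kg. Toxicokinetics were taken on Day 1 and Day 14. Necropsy was by Day 15. Testis was fixed in modified Davidson's fixative, paraffin-sectioned and H&E-stained, with histopathology on control and high-dose groups only.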

[13] = Tmax in male Sprague-Dawley rat at 1000 mg/kg, po measured on day 14; type: ADME, organism-based; set-up: dose 1000 mg/kg, route oral; details: in vivo; method in brief: as §4
[14] = Tmax in female Sprague-Dawley rat at 500 mg/kg, po measured on day 1; type: ADME, organism-based; set-up: dose 500 mg/kg, route oral; details: in vivo; method in brief: as §4
[15] = Tmax in female Sprague-Dawley rat at 500 mg/kg, po measured on day 14; type: ADME, organism-based; set-up: dose 500 mg/kg, route oral; details: in vivo; method in brief: as §4
[16] = Tmax in female Sprague-Dawley rat at 1000 mg/kg, po measured on day 1; type: ADME, organism-based; set-up: dose 1000 mg/kg, route oral; details: in vivo; method in brief: as §4
[17] = AUC (0 to t) in male Sprague-Dawley rat at 500 mg/kg, po measured on day 14; type: ADME, organism-based; set-up: dose 500 mg/kg, route oral; details: plasma; method in brief: as §3
[18] = AUC (0 to t) in male Sprague-Dawley rat at 1000 mg/kg, po measured on day 14; type: ADME, organism-based; set-up: dose 1000 mg/kg, route oral; details: plasma; method in brief: as §3
[19] = AUC (0 to t) in female Sprague-Dawley rat at 250 mg/kg, po measured on day 1; type: ADME, organism-based; set-up: dose 250 mg/kg, route oral; details: plasma; method in brief: as §3
[20] = AUC (0 to t) in female Sprague-Dawley rat at 1000 mg/kg, po measured on day 14; type: ADME, organism-based; set-up: dose 1000 mg/kg, route oral; details: plasma; method in brief: as §3
Rattus norvegicus = assay: Toxicity in Sprague-Dawley rat assessed as seminiferous tubule degeneration at 250 to 1000 mg/kg, po by hematoxylin and eosin staining-based microscopy; type: organism-based; set-up: dose 250-1000 mg/kg, route oral; details: in vivo; method in brief: as §4
Hepatocyte = assay: Induction of 2-Deoxy-D-[3H]-glucose uptake in rat Hepatocytes using 5.5 mM glucose after 4 hrs by liquid scintillation counting; type: functional
Method in brief: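 Rat primary hepatocytes, isolated by collagenase liver perfusion, viability over 85%. Cells attached 36 h on collagen I in MEM with 10% FBS, then serum-starved 12 h. Incubated 4 h in serum-free MEM with 5.5 mM glucose and 2-deoxy-D-[3H]-glucose, with or without compound. Washed in ice-cold PBS, lysed in 0.1 N NaOH, scintillation counted, expressed as % increase over control.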

[21] = Increase in 11 mM glucose-stimulated insulin secretion in Sprague-Dawley rat Pancreatic islet measured for 1 hr by ELISA; type: functional
Method in brief: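 Islets isolated from male Sprague–Dawley rat pancreas, five per well. Islets were pre-incubated 30 min in HEPES-buffered Krebs–Ringer buffer (pH 7.4) with low glucose, then moved to the same buffer with glucose (11 mM) plus test compound. Static incubation ran at 37 °C in a shaking waterbath under 5% CO₂. Buffer was sampled at 1 h, insulin measured by ELISA, and reported as % increase versus control.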

Cytochrome P450 2C19 = Cytochrome P450 2C19 (Homo sapiens, UniProt P33261); assay: Inhibition of CYP2C19 in human liver microsomes; type: ADME
Method in brief: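 Pooled human liver microsomes (0.25 mg/mL) with a CYP-selective substrate and test compound, preincubated at 37 °C. Stopped on ice with ice-cold acetonitrile, centrifuged, and the supernatant analysed by LC–MS/MS.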

Cytochrome P450 2D6 = Cytochrome P450 2D6 (Homo sapiens, UniProt P10635); assay: Inhibition of CYP2D6 in human liver microsomes; type: ADME
Method in brief: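 Pooled human liver microsomes at 0.25 mg/mL, each with a CYP-selective substrate and test compound up to 25 µM, preincubated at 37 °C. It is stopped on ice with ice-cold acetonitrile and centrifuged, and the supernatant is analysed by LC–MS/MS.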

[22] = Apparent permeability of the compound by PAMPA; type: physicochemical
Mus musculus [23] = assay: Toxicity in C57BL/J6 mouse assessed as hypoglycemia at 150 mg/kg, po; details: in vivo

Sequence of Cytochrome P450 2C19 (P33261 whole entry): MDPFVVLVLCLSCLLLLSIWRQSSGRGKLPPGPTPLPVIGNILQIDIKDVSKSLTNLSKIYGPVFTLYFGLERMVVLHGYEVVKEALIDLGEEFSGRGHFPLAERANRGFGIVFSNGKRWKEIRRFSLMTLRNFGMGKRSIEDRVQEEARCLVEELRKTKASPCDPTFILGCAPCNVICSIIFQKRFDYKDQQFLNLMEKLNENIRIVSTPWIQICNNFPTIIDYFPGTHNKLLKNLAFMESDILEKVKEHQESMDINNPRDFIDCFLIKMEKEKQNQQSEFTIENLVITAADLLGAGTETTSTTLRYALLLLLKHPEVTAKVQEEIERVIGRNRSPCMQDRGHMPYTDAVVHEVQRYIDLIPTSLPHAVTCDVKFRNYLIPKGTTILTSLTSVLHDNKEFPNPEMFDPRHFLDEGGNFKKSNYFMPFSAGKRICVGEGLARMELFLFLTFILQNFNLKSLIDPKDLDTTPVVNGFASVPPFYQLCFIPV
Sequence of Cytochrome P450 2D6 (P10635 whole entry): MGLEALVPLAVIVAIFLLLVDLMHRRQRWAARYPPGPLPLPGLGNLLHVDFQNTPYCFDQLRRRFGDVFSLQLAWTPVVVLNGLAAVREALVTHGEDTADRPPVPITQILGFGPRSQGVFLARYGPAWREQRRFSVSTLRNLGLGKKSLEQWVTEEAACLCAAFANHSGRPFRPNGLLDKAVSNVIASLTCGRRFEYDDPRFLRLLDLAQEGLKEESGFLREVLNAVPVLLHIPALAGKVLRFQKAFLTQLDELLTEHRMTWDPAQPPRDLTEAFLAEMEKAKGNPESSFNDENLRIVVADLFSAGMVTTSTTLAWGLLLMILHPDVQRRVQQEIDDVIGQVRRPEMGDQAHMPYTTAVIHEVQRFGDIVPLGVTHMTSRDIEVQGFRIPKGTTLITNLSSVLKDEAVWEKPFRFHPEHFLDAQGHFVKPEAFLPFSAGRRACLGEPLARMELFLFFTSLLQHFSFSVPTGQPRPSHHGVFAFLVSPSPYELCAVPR

remaining at 1 h [4]: > 60%
half-life [5]: 0.3 h
Cmax [6]: 11700 ng/mL
Tmax [7]: 0.42 h
Cmax [8]: 3060 ng/mL
Cmax [9]: 4250 ng/mL
Cmax [10]: 7590 ng/mL
Cmax [11]: 5210 ng/mL
Tmax [12]: 3.7 h
Tmax [13]: 5 h
Tmax [14]: 3.3 h
Tmax [15]: 1.3 h
Tmax [16]: 2.7 h
AUC(0-t) [17]: 13600 ng·h/mL
AUC(0-t) [18]: 25000 ng·h/mL
AUC(0-t) [19]: 13700 ng·h/mL
AUC(0-t) [20]: 24000 ng·h/mL
inhibition (INH) (Cytochrome P450 2C19): Not Active
inhibition (INH) (Cytochrome P450 2D6): Not Active
Papp [22]: 2.62 ×10⁻⁶ cm/s
Structure (SMILES): COCCOCn1ccc(NC(=O)c2cc(Oc3ccc(S(C)(=O)=O)cc3)cc(-c3ncccc3C)c2)n1
Activity (Mus musculus [1]): > 60 mg/dL
Activity (Salmonella typhimurium [2]): Non-toxic
Activity (Salmonella typhimurium [3]): Non-toxic
Activity (Rattus norvegicus): Non-toxic
fold change (FC) (Hepatocyte): 2.23
fold change (FC) [21]: 3
Activity (Mus musculus [23]): Non-toxic
